A selection: hits, their analogues and other compounds. The true share with any hit is near 1.6%.
T cell modulator: T cell immune modulators affecting CD8 T cell-vesicle binding | 2C CD8+ T cell-vesicle binding, flow cytometry; active compounds read low | response (vesicle binding), % at 7 µM | hit rate 0.068% among 330,000 | AID 2052;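 active = response, share of CD8 T cells binding vesicles, and their 90th percentile fluorescence all below set limits, cut at about 80% in these data, passing the limit was not always enough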;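 also: values below 100% mean blocked vesicle binding to the CD8+ T cells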
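Material: 2C TCR transgenic mouse naive CD8+ T cells, MACS-purified. Also added: QL9-charged Drosophila Ld/ICAM-1/B7-1 vesicles. Timing: binding 1.5 h at 37 °C. Measured by: high-throughput flow cytometry with anti-B7-1 and anti-CD8 staining. Read-out: percent CD8+ FL2 mean versus row control. Controls: Unloaded micro-vesicles (low), QL9 vesicles with 0.7% DMSO (high).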
PfG6PD inh: PfG6PD (Plasmodium falciparum) enzyme inhibition; inhibition, % at 20 µM; AID 504690; PfGluPho enzyme, NADPH resazurin-diaphorase fluorescence; hit rate 0.78% among 350,000;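 active = inhibition reaching at least a set limit at 20 µM in the primary screen, cut at about 59% in these data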;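 also: 0% = DMSO wells with substrate and 100% = DMSO wells lacking glucose-6-phosphate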
ATG4B inh: inhibitors of human ATG4B cysteine protease. inhibition, % at 8.33 µM. ATG4B cleavage of LC3-PLA2, NBD-HPC fluorescence, 1 h. AID 504462. hit rate 0.51% among 340,000. Q9Y4P1; in the data active = inhibition above about 40%
HKDC1 inh: HKDC1 (human) hexokinase inhibition | Q2TB90 | recombinant HKDC1, G6PDH/diaphorase resazurin coupled fluorescence | inhibition, % at 20 µM | hit rate 0.16% among 340,000 | AID 493160;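 active = inhibition above about 35% when tested at 20 µM, limit read from the data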;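 also: plate controls were DMSO wells with enzyme for no effect and DMSO wells lacking enzyme for full effect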
Target sequence (Q2TB90 whole entry, looked up): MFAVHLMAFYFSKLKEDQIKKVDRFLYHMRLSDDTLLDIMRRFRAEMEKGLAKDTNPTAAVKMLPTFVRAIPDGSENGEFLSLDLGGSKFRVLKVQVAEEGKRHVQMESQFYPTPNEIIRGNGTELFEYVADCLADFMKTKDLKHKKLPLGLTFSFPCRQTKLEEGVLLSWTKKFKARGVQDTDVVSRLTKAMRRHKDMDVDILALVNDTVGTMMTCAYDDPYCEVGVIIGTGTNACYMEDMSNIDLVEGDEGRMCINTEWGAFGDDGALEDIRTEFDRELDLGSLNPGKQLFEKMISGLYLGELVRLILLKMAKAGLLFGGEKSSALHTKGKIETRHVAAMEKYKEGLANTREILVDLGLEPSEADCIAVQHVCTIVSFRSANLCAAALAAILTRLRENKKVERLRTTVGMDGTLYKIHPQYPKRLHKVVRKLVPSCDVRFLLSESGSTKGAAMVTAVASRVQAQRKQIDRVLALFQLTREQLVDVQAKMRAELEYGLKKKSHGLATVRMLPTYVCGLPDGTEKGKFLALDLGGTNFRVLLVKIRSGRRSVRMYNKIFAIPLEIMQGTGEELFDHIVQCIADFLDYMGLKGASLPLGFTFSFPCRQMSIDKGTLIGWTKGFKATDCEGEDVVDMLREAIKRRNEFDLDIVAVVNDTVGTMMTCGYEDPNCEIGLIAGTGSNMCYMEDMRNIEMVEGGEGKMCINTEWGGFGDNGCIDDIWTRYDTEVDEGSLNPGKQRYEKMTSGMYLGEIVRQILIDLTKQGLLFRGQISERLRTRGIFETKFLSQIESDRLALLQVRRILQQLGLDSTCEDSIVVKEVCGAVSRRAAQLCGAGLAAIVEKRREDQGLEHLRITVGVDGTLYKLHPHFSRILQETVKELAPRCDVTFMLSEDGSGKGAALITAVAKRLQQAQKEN
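Material – in-house recombinant HK5 (HKDC1) enzyme · Quantity – HKDC1 at 5 µg/mL · Buffer or medium – pH 8.0 Tris buffer with 10 mM MgCl2 · Reagent – glucose with 1 mM ATP · Dosing – single 20 µM dose · Times – reaction time 90 min, room temperature, protected from light · Technique – resorufin fluorescence at 613 nm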
PKA-R2B act: activators of human PKA-R2B complex | PKA-R2B holoenzyme dissociation, Cy5-IP20 fluorescence polarization; R2B truncated from residue 108, S112A mutant; 0% DMSO only, 100% 113 µM cGMP | activation, % at 11.4 µM | hit rate 0.079% among 340,000 | P22694+P31323 | AID 504700;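 active = activation above a cutoff set at the mean over all compounds plus 3 SD, cut at about 18% in these data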;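 also: higher means more holoenzyme dissociation and a rise in polarization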
PKA-R1A act: activators of PKA-R1A complex; P00514+P68181; activation, % at 11.4 µM; hit rate 0.083% among 340,000; AID 504707; PKA-R1A dissociation, Cy5-IP20 fluorescence polarization; scaled: DMSO 0%, 113 µM cGMP 100%;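 active = percent activation above the mean of all tested compounds plus 3 SD, cut at about 19% in these data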;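 also: higher means more PKAc released from R1A so a rise in polarization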
PfG6PD confirm: PfG6PD inhibition, single-dose confirmed; hit rate 34% among 2,400; inhibition, % at 20 µM; shares compounds with PfG6PD inh; recombinant PfGluPho, NADPH-diaphorase-resazurin fluorescence;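 active = inhibition of at least 50% at 20 µM in any single replicate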;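 also: 0% = DMSO with substrate and 100% = DMSO lacking glucose-6-phosphate substrate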
* marks the source's active call; other numbers are inactive results.

Screening COc1ccc(CCNc2nc(C)c(C(C)=O)s2)cc1OC returned T cell modulator 263, PfG6PD inh 61*, ATG4B inh -4, HKDC1 inh -12, PKA-R2B act 3, PKA-R1A act -4 and PfG6PD confirm 20.
Screening CCOc1ccc(S(=O)(=O)N2CCN(C(=O)CN3C(=O)NC(C)(C)C3=O)CC2)cc1 returned T cell modulator 220, PfG6PD inh 0, ATG4B inh -5, HKDC1 inh -2, PKA-R2B act -1 and PKA-R1A act 3.
`COc1cccc(C(=O)Nc2sc3c(c2C(=O)O)CCCC3)c1` gave T cell modulator 248, PfG6PD inh 88*, ATG4B inh 9, HKDC1 inh 7, PKA-R2B act -4, PKA-R1A act -4 and PfG6PD confirm 41.
For CC1=C(SCCC#N)S/C(=C2\SC(C)=C(SCCC#N)S2)S1 the results were T cell modulator 256, PfG6PD inh 60*, ATG4B inh -4, HKDC1 inh 1, PKA-R2B act -4, PKA-R1A act -6 and PfG6PD confirm 3.
For CC(C)c1nnc2n1N=C(c1ccc(Cl)cc1)CS2 the results were T cell modulator 242, PfG6PD inh 3, ATG4B inh -12, HKDC1 inh -5, PKA-R2B act -1 and PKA-R1A act 1.
`COc1cc(/C=C/C(=O)Nc2nnc(CC(C)(C)C)s2)cc(OC)c1OC` gave T cell modulator 375, PfG6PD inh 59*, ATG4B inh 0, HKDC1 inh -19, PKA-R2B act 6, PKA-R1A act -16 and PfG6PD confirm 35.
Screening Cc1ccc(-c2csc(=S)[nH]2)cc1 returned T cell modulator 381, PfG6PD inh 24, ATG4B inh -2, HKDC1 inh -4, PKA-R2B act 0 and PKA-R1A act -3.
Cc1ccc(NC(=O)c2cc([N+](=O)[O-])ccc2N2CCOCC2)cc1S(=O)(=O)N(C)C was read as T cell modulator 430, PfG6PD inh 78*, ATG4B inh -12, HKDC1 inh 3, PKA-R2B act 0, PKA-R1A act 3 and PfG6PD confirm 35.
`O=C(CN1CCN(c2ccc(O)cc2)CC1)Nc1ccccc1C(=O)NCCc1ccccc1` gave T cell modulator 142, PfG6PD inh 70*, ATG4B inh -1, HKDC1 inh 5, PKA-R2B act -10, PKA-R1A act 3 and PfG6PD confirm 34.
`COC(=O)c1ccc(CCc2cc(O)ccc2O)cc1` gave PfG6PD inh 59, ATG4B inh -7, HKDC1 inh 27, PKA-R2B act 1, PKA-R1A act -3 and PfG6PD confirm 10.
For Cc1ccc2c(c1)[C@H]1[C@H](CO2)[C@H](c2ccccc2)[C@]2(C)C(=O)N(C)CC(=O)N12 the results were PfG6PD inh -11, HKDC1 inh 3, PKA-R2B act 5 and PKA-R1A act -13.
For O=C(NC(Cc1ccccc1)C(=O)O)/C(=C/c1ccc(Cl)cc1)NC(=O)c1ccco1 (stereo not drawn) the results were T cell modulator 324, PfG6PD inh 6, ATG4B inh -8, HKDC1 inh -7, PKA-R2B act -7 and PKA-R1A act -4.
`Oc1cccc2ccc(/C=C/c3ccccc3Br)nc12` gave T cell modulator 231, PfG6PD inh -5, ATG4B inh 1, HKDC1 inh 6, PKA-R2B act -2 and PKA-R1A act -7.
Cc1cc(C)n2c(=S)[nH]nc2n1 was read as T cell modulator 194, PfG6PD inh 71*, ATG4B inh 0, HKDC1 inh -2, PKA-R2B act -11, PKA-R1A act -5 and PfG6PD confirm 20.
`COC(=O)c1ccccc1C(=O)c1ccc2c(c1)NC(=O)CO2` gave T cell modulator 305, PfG6PD inh 68*, ATG4B inh -5, HKDC1 inh 1, PKA-R2B act 6, PKA-R1A act -14 and PfG6PD confirm 35.
Screening c1csc(-c2nn3c(Cn4cnc5ccccc54)nnc3s2)c1 returned T cell modulator 368, PfG6PD inh 75*, ATG4B inh 8, HKDC1 inh -6, PKA-R2B act -2, PKA-R1A act 5 and PfG6PD confirm 38.
O=C(CSc1nnc2c(n1)[nH]c1ccccc12)Nc1cccc(S(=O)(=O)N2CCOCC2)c1 was read as T cell modulator 90, PfG6PD inh 62*, ATG4B inh -12, HKDC1 inh 8, PKA-R2B act -3, PKA-R1A act -7 and PfG6PD confirm 16.
For O=[N+]([O-])c1cccc(-c2ccc(C(=S)N3CCOCC3)o2)c1 the results were T cell modulator 132, PfG6PD inh -9, ATG4B inh 3, HKDC1 inh 3, PKA-R2B act -4 and PKA-R1A act -21.
`CC(C)(C)c1nc(SCC(=O)NNC(=O)c2ccccc2)c2ccccc2n1` gave T cell modulator 432, PfG6PD inh -19, ATG4B inh 5, HKDC1 inh -6, PKA-R2B act 2 and PKA-R1A act 2.
`O=c1cc(CSc2nc3ccccc3[nH]2)c2ccccc2[nH]1` gave T cell modulator 337, PfG6PD inh 45, ATG4B inh -10, HKDC1 inh -3, PKA-R2B act -9 and PKA-R1A act 3.
CC(=O)Nc1cc(C(=O)N2CCc3ccccc3C2)ccc1Sc1ccc(F)cc1 was read as T cell modulator 309, PfG6PD inh -10, ATG4B inh 24, HKDC1 inh 2, PKA-R2B act -9 and PKA-R1A act -11.
Screening COc1ccc(NC(=O)CSCC(=O)Nc2cc(Cl)ccc2N2CCCC2)cc1 returned T cell modulator 639, PfG6PD inh 12, ATG4B inh 6, HKDC1 inh 4, PKA-R2B act -14 and PKA-R1A act 2.
Screening Cc1ccc(-n2c(N)c(C(N)=O)sc2=S)c(C)c1 returned T cell modulator 295, PfG6PD inh 62*, ATG4B inh -4, HKDC1 inh -12, PKA-R2B act -7, PKA-R1A act -1 and PfG6PD confirm 29.
Screening CC1CCCN(C(=O)c2ccc3c(=O)n4nc(Nc5ccccc5)sc4nc3c2)C1 (stereo not drawn) returned PfG6PD inh 0, PKA-R2B act -2 and PKA-R1A act -2.

From PubChem BioAssay
